Laboratory results as given in ChEMBL document CHEMBL1146529, “Isolations of N-methyl-D-aspartic acid-type glutamate receptor ligands from Micronesian sponges” (J Nat Prod, 2003).
The source made the active and inactive calls. No cut-off for these calls is given here.

Tests used:
[1] = test system: Kainate-type glutamate receptor (Rattus norvegicus); experiment: Displacement of [3H]kanic acid from kainate receptor in Sprague-Dawley rat brain membrane
Mus musculus [2] = experiment: Agonist activity at NMDA receptor assessed as induction of convulsive behavior in intracerebroventricular dosed ddY mouse; assay type: functional
Method in brief: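 Male ddY mice (15-20 g, 4-6 weeks old) received intracerebroventricular injections. More than three animals were used per dose. ED50 (pmol/mouse) was derived from dose-response curves.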

Glutamate NMDA receptor = experiment: Displacement of [3H]CGP39653 from NMDA receptor in Sprague-Dawley rat brain membrane; assay type: cell membranes
Method in brief: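 Synaptic membranes were prepared from Sprague-Dawley rats (200-220 g). The assay used 2 nM [3H]CGP39653 to label the NMDA site, incubated at 4 °C for 1 h in 5 mM Tris-HCl (pH 7.7). Inhibition of labelled-ligand binding gave the IC50.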

[3] = test system: AMPA-type glutamate receptor (Rattus norvegicus); experiment: Displacement of [3H]AMPA from AMPA receptor in Sprague-Dawley rat brain membrane
Mus musculus [4] = experiment: Induction of convulsive behavior in icv dosed ddY mouse assessed as hyperactivie and stereotypical behaviors at 33 pmol; assay type: functional, organism-based
Mus musculus [5] = experiment: Agonist activity at NMDA receptor assessed as induction of violent convulsive behavior in intracerebroventricular dosed ddY mouse at 145 pmol; assay type: functional, organism-based

Row | Activity [1] | IC50 (Glutamate NMDA receptor) [nM] | Activity [3] | Compound | Activity (Mus musculus [2]) | ED50 (Mus musculus [2]) [pmol] | Activity (Mus musculus [4]) | Activity (Mus musculus [5])
1 | inactive | 214 | inactive | O=C(O)[C@@H]1C[C@@H](OS(=O)(=O)O)CCN1 | Dose-dependent effect | 20 |  | 
2 | inactive | 83 | inactive | O=C(O)[C@@H]1C[C@@H](OS(=O)(=O)O)[C@H](O)CN1 [CRIBRONIC ACID] | Dose-dependent effect | 29 | Active | Active
